Converted amounts (≈) assume the structure as drawn.
Assays:
Assay type in all cases: functional
Streptococcus pneumoniae = assay: In vitro minimum inhibitory concentration against Streptococcus pneumoniae UC41
Streptococcus pyogenes [1] = assay: In vivo effective dose given perorally to mice infected with Streptococcus pyogenes C 203; conditions: po
In short: (§1)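 Mice (five per treatment group, five groups) infected intraperitoneally with about 10⁵ cells of Strep. pyogenes C 203, about 100× the LD50. ED50 (mg/kg) was calculated from the percentage of mice surviving at each dose on day 7.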

Streptococcus pyogenes [2] = assay: In vitro minimum inhibitory concentration against Streptococcus pyogenes C 203
[3] = system: Staphylococcus haemolyticus; assay: In vitro minimum inhibitory concentration against Staphylococcus hemolyticus 602 cell line; conditions: strain 602
[4] = system: Staphylococcus epidermidis; assay: In vitro minimum inhibitory concentration against Staphylococcus epidermis ATCC 12228
Streptococcus pyogenes [5] = assay: Subcutaneously administration into mice infected with Streptococcus pyogenes C 203; conditions: sc; in short: as §1
Enterococcus faecalis = assay: In vitro minimum inhibitory concentration against Streptococcus faecalis ATCC 7080
Staphylococcus aureus = assay: In vitro minimum inhibitory concentration against Staphylococcus aureus Tour

Row | MIC (Streptococcus pneumoniae) | MIC (Streptococcus pyogenes [2]) | MIC [4] | MIC (Enterococcus faecalis) | MIC (Staphylococcus aureus) | SMILES | ED50 (Streptococcus pyogenes [1]) | MIC [3] | ED50 (Streptococcus pyogenes [5])
1 | 0.12 µg/mL (≈ 0.0624 µM) | 0.06 µg/mL (≈ 0.0312 µM) | 0.06 µg/mL (≈ 0.0312 µM) | 0.12 µg/mL (≈ 0.0624 µM) | 0.12 µg/mL (≈ 0.0624 µM) | CC(=O)N[C@@H]1[C@H](O[C@@H]2c3ccc(c(Cl)c3)Oc3cc4cc(c3O[C@@H]3O[C@@H](CO)[C@@H](O)[C@H](O)[C@@H]3NC(=O)CCCCCCC(C)C)Oc3ccc(cc3Cl)C[C@H]3NC(=O)[C@H](N)c5ccc(O)c(c5)Oc5cc(O)cc(c5)[C@H](NC3=O)C(=O)N[C@H]4C(=O)N[C@H]3C(=O)N[C@@H]2C(=O)N[C@H](C(=O)NCCN)c2cc(O)cc(O[C@H]4O[C@H](CO)[C@@H](O)[C@@H](O)[C@@H]4O)c2-c2cc3ccc2O)O[C@@H](CO)[C@@H](O)[C@@H]1O | 139 mg/kg | 0.12 µg/mL (≈ 0.0624 µM) | 0.18 mg/kg
2 | 0.06 µg/mL (≈ 0.0302 µM) | 0.06 µg/mL (≈ 0.0302 µM) | 0.06 µg/mL (≈ 0.0302 µM) | 0.12 µg/mL (≈ 0.0603 µM) | 0.12 µg/mL (≈ 0.0603 µM) | CCN1CCCC1CNC(=O)[C@H]1NC(=O)[C@H]2NC(=O)[C@H](NC(=O)[C@@H]3NC(=O)[C@H]4NC(=O)[C@@H](Cc5ccc(c(Cl)c5)Oc5cc3cc(c5O[C@@H]3O[C@@H](CO)[C@@H](O)[C@H](O)[C@@H]3NC(=O)CCCCCCC(C)C)Oc3ccc(cc3Cl)[C@H]2O[C@@H]2O[C@@H](CO)[C@@H](O)[C@H](O)[C@@H]2NC(C)=O)NC(=O)[C@H](N)c2ccc(O)c(c2)Oc2cc(O)cc4c2)c2ccc(O)c(c2)-c2c(O[C@H]3O[C@H](CO)[C@@H](O)[C@@H](O)[C@@H]3O)cc(O)cc21 (stereo partly specified) | 140 mg/kg | 0.12 µg/mL (≈ 0.0603 µM) | 0.1 mg/kg
3 | 0.06 µg/mL (≈ 0.0306 µM) | 0.06 µg/mL (≈ 0.0306 µM) | 0.12 µg/mL (≈ 0.0612 µM) | 0.12 µg/mL (≈ 0.0612 µM) | 0.12 µg/mL (≈ 0.0612 µM) | CCCCC/C=C/CCC(=O)N[C@@H]1[C@H](Oc2c3cc4cc2Oc2ccc(cc2Cl)[C@@H](O[C@@H]2O[C@@H](CO)[C@@H](O)[C@H](O)[C@@H]2NC(C)=O)[C@@H]2NC(=O)[C@H](NC(=O)[C@@H]4NC(=O)[C@H]4NC(=O)[C@@H](Cc5ccc(c(Cl)c5)O3)NC(=O)[C@H](N)c3ccc(O)c(c3)Oc3cc(O)cc4c3)c3ccc(O)c(c3)-c3c(O[C@H]4O[C@H](CO)[C@@H](O)[C@@H](O)[C@@H]4O)cc(O)cc3[C@@H](C(=O)NC3CCNCC3)NC2=O)O[C@@H](CO)[C@@H](O)[C@@H]1O | 89.6 mg/kg | 1 µg/mL (≈ 0.51 µM) | 0.08 mg/kg
4 | 0.06 µg/mL (≈ 0.0299 µM) | 0.06 µg/mL (≈ 0.0299 µM) | 0.12 µg/mL (≈ 0.0598 µM) | 0.12 µg/mL (≈ 0.0598 µM) | 0.12 µg/mL (≈ 0.0598 µM) | CC(=O)N[C@@H]1[C@H](O[C@@H]2c3ccc(c(Cl)c3)Oc3cc4cc(c3O[C@@H]3O[C@@H](CO)[C@@H](O)[C@H](O)[C@@H]3NC(=O)CCCCCCC(C)C)Oc3ccc(cc3Cl)C[C@H]3NC(=O)[C@H](N)c5ccc(O)c(c5)Oc5cc(O)cc(c5)[C@H](NC3=O)C(=O)N[C@H]4C(=O)N[C@H]3C(=O)N[C@@H]2C(=O)N[C@H](C(=O)NCCCN2CCOCC2)c2cc(O)cc(O[C@H]4O[C@H](CO)[C@@H](O)[C@@H](O)[C@@H]4O)c2-c2cc3ccc2O)O[C@@H](CO)[C@@H](O)[C@@H]1O | > 300 mg/kg | 0.5 µg/mL (≈ 0.249 µM) | 0.18 mg/kg
5 | 0.12 µg/mL (≈ 0.0615 µM) | 0.06 µg/mL (≈ 0.0308 µM) | 0.06 µg/mL (≈ 0.0308 µM) | 0.12 µg/mL (≈ 0.0615 µM) | 0.12 µg/mL (≈ 0.0615 µM) | CNCCN(C)C(=O)[C@H]1NC(=O)[C@H]2NC(=O)[C@H](NC(=O)[C@@H]3NC(=O)[C@H]4NC(=O)[C@@H](Cc5ccc(c(Cl)c5)Oc5cc3cc(c5O[C@@H]3O[C@@H](CO)[C@@H](O)[C@H](O)[C@@H]3NC(=O)CCCCCCC(C)C)Oc3ccc(cc3Cl)[C@H]2O[C@@H]2O[C@@H](CO)[C@@H](O)[C@H](O)[C@@H]2NC(C)=O)NC(=O)[C@H](N)c2ccc(O)c(c2)Oc2cc(O)cc4c2)c2ccc(O)c(c2)-c2c(O[C@H]3O[C@H](CO)[C@@H](O)[C@@H](O)[C@@H]3O)cc(O)cc21 | 72 mg/kg | 1 µg/mL (≈ 0.513 µM) | 0.1 mg/kg
6 | 0.12 µg/mL (≈ 0.0607 µM) | 0.06 µg/mL (≈ 0.0303 µM) | 0.06 µg/mL (≈ 0.0303 µM) | 0.12 µg/mL (≈ 0.0607 µM) | 0.12 µg/mL (≈ 0.0607 µM) | CC(=O)N[C@@H]1[C@H](O[C@@H]2c3ccc(c(Cl)c3)Oc3cc4cc(c3O[C@@H]3O[C@@H](CO)[C@@H](O)[C@H](O)[C@@H]3NC(=O)CCCCCCC(C)C)Oc3ccc(cc3Cl)C[C@H]3NC(=O)[C@H](N)c5ccc(O)c(c5)Oc5cc(O)cc(c5)[C@H](NC3=O)C(=O)N[C@H]4C(=O)N[C@H]3C(=O)N[C@@H]2C(=O)N[C@H](C(=O)NCCCCCCN)c2cc(O)cc(O[C@H]4O[C@H](CO)[C@@H](O)[C@@H](O)[C@@H]4O)c2-c2cc3ccc2O)O[C@@H](CO)[C@@H](O)[C@@H]1O | > 300 mg/kg | 0.12 µg/mL (≈ 0.0607 µM) | 0.14 mg/kg
7 | 0.12 µg/mL (≈ 0.0607 µM) | 0.06 µg/mL (≈ 0.0303 µM) | 0.06 µg/mL (≈ 0.0303 µM) | 0.12 µg/mL (≈ 0.0607 µM) | 0.12 µg/mL (≈ 0.0607 µM) | CC(=O)N[C@@H]1[C@H](O[C@@H]2c3ccc(c(Cl)c3)Oc3cc4cc(c3O[C@@H]3O[C@@H](CO)[C@@H](O)[C@H](O)[C@@H]3NC(=O)CCCCCCC(C)C)Oc3ccc(cc3Cl)C[C@H]3NC(=O)[C@H](N)c5ccc(O)c(c5)Oc5cc(O)cc(c5)[C@H](NC3=O)C(=O)N[C@H]4C(=O)N[C@H]3C(=O)N[C@@H]2C(=O)N[C@H](C(=O)NCCCCN(C)C)c2cc(O)cc(O[C@H]4O[C@H](CO)[C@@H](O)[C@@H](O)[C@@H]4O)c2-c2cc3ccc2O)O[C@@H](CO)[C@@H](O)[C@@H]1O | 90 mg/kg | 0.25 µg/mL (≈ 0.126 µM) | 0.1 mg/kg
8 | 0.06 µg/mL (≈ 0.0305 µM) | 0.06 µg/mL (≈ 0.0305 µM) | 0.12 µg/mL (≈ 0.0609 µM) | 0.12 µg/mL (≈ 0.0609 µM) | 0.12 µg/mL (≈ 0.0609 µM) | CC(=O)N[C@@H]1[C@H](O[C@@H]2c3ccc(c(Cl)c3)Oc3cc4cc(c3O[C@@H]3O[C@@H](CO)[C@@H](O)[C@H](O)[C@@H]3NC(=O)CCCCCCC(C)C)Oc3ccc(cc3Cl)C[C@H]3NC(=O)[C@H](N)c5ccc(O)c(c5)Oc5cc(O)cc(c5)[C@H](NC3=O)C(=O)N[C@H]4C(=O)N[C@H]3C(=O)N[C@@H]2C(=O)N[C@H](C(=O)NCc2ccccn2)c2cc(O)cc(O[C@H]4O[C@H](CO)[C@@H](O)[C@@H](O)[C@@H]4O)c2-c2cc3ccc2O)O[C@@H](CO)[C@@H](O)[C@@H]1O | 139 mg/kg | 8 µg/mL (≈ 4.06 µM) | 0.08 mg/kg
9 | 0.12 µg/mL (≈ 0.0611 µM) | 0.06 µg/mL (≈ 0.0306 µM) | 0.06 µg/mL (≈ 0.0306 µM) | 0.12 µg/mL (≈ 0.0611 µM) | 0.12 µg/mL (≈ 0.0611 µM) | CNCCCN(C)C(=O)[C@H]1NC(=O)[C@H]2NC(=O)[C@H](NC(=O)[C@@H]3NC(=O)[C@H]4NC(=O)[C@@H](Cc5ccc(c(Cl)c5)Oc5cc3cc(c5O[C@@H]3O[C@@H](CO)[C@@H](O)[C@H](O)[C@@H]3NC(=O)CCCCCCC(C)C)Oc3ccc(cc3Cl)[C@H]2O[C@@H]2O[C@@H](CO)[C@@H](O)[C@H](O)[C@@H]2NC(C)=O)NC(=O)[C@H](N)c2ccc(O)c(c2)Oc2cc(O)cc4c2)c2ccc(O)c(c2)-c2c(O[C@H]3O[C@H](CO)[C@@H](O)[C@@H](O)[C@@H]3O)cc(O)cc21 | > 300 mg/kg | 0.25 µg/mL (≈ 0.127 µM) | 0.13 mg/kg
10 | 0.12 µg/mL (≈ 0.0611 µM) | 0.06 µg/mL (≈ 0.0306 µM) | 0.06 µg/mL (≈ 0.0306 µM) | 0.12 µg/mL (≈ 0.0611 µM) | 0.12 µg/mL (≈ 0.0611 µM) | CCNCCCNC(=O)[C@H]1NC(=O)[C@H]2NC(=O)[C@H](NC(=O)[C@@H]3NC(=O)[C@H]4NC(=O)[C@@H](Cc5ccc(c(Cl)c5)Oc5cc3cc(c5O[C@@H]3O[C@@H](CO)[C@@H](O)[C@H](O)[C@@H]3NC(=O)CCCCCCC(C)C)Oc3ccc(cc3Cl)[C@H]2O[C@@H]2O[C@@H](CO)[C@@H](O)[C@H](O)[C@@H]2NC(C)=O)NC(=O)[C@H](N)c2ccc(O)c(c2)Oc2cc(O)cc4c2)c2ccc(O)c(c2)-c2c(O[C@H]3O[C@H](CO)[C@@H](O)[C@@H](O)[C@@H]3O)cc(O)cc21 | 112 mg/kg | 0.12 µg/mL (≈ 0.0611 µM) | 0.1 mg/kg
11 | 0.06 µg/mL (≈ 0.0301 µM) | 0.06 µg/mL (≈ 0.0301 µM) | 0.12 µg/mL (≈ 0.0602 µM) | 0.12 µg/mL (≈ 0.0602 µM) | 0.12 µg/mL (≈ 0.0602 µM) | CC(=O)N[C@@H]1[C@H](O[C@@H]2c3ccc(c(Cl)c3)Oc3cc4cc(c3O[C@@H]3O[C@@H](CO)[C@@H](O)[C@H](O)[C@@H]3NC(=O)CCCCCCC(C)C)Oc3ccc(cc3Cl)C[C@H]3NC(=O)[C@H](N)c5ccc(O)c(c5)Oc5cc(O)cc(c5)[C@H](NC3=O)C(=O)N[C@H]4C(=O)N[C@H]3C(=O)N[C@@H]2C(=O)N[C@H](C(=O)NCCCCCN(C)C)c2cc(O)cc(O[C@H]4O[C@H](CO)[C@@H](O)[C@@H](O)[C@@H]4O)c2-c2cc3ccc2O)O[C@@H](CO)[C@@H](O)[C@@H]1O | 112 mg/kg | 0.5 µg/mL (≈ 0.251 µM) | 0.12 mg/kg
12 | 0.06 µg/mL (≈ 0.0306 µM) | 0.06 µg/mL (≈ 0.0306 µM) | 0.06 µg/mL (≈ 0.0306 µM) | 0.06 µg/mL (≈ 0.0306 µM) | 0.12 µg/mL (≈ 0.0611 µM) | CC(=O)N[C@@H]1[C@H](O[C@@H]2c3ccc(c(Cl)c3)Oc3cc4cc(c3O[C@@H]3O[C@@H](CO)[C@@H](O)[C@H](O)[C@@H]3NC(=O)CCCCCCC(C)C)Oc3ccc(cc3Cl)C[C@H]3NC(=O)[C@H](N)c5ccc(O)c(c5)Oc5cc(O)cc(c5)[C@H](NC3=O)C(=O)N[C@H]4C(=O)N[C@H]3C(=O)N[C@@H]2C(=O)N[C@H](C(=O)N(C)CCN(C)C)c2cc(O)cc(O[C@H]4O[C@H](CO)[C@@H](O)[C@@H](O)[C@@H]4O)c2-c2cc3ccc2O)O[C@@H](CO)[C@@H](O)[C@@H]1O | 90 mg/kg | 0.25 µg/mL (≈ 0.127 µM) | 0.15 mg/kg

— ChEMBL document CHEMBL1124366, “Synthesis and biological properties of N63-carboxamides of teicoplanin antibiotics. Structure-activity relationships” (J Med Chem, 1989)
